Data taken from ChEMBL document CHEMBL4699629, “N-Hydroxyformamide LpxC inhibitors, their in vivo efficacy in a mouse Escherichia coli infection model, and their safety in a rat hemodynamic assay” (Bioorg Med Chem, 2020).
In brackets after ≈: the same amount, converted by molar mass.

Legend:
[1] = target: T1, UDP-3-O-acyl-N-acetylglucosamine deacetylase (Pseudomonas aeruginosa (strain ATCC 15692 / PAO1 / 1C / PRS 101 / LMG12228), UniProt P47205); assay: Displacement of fluorescent ligand from Pseudomonas aeruginosa LpxC measured after 30 mins by fluorescence anisotrophy assay
T1 sequence (P47205 whole entry): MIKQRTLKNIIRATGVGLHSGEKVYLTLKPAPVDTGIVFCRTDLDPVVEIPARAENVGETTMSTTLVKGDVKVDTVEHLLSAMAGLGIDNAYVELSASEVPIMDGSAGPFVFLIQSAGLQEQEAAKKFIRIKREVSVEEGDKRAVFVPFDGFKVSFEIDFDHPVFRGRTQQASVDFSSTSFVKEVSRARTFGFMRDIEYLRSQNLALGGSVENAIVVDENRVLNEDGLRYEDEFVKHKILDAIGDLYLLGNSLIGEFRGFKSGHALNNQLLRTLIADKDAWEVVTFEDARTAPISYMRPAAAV

[2] = Displacement of fluorescent ligand from Escherichia coli LpxC measured after 30 mins by fluorescence anisotrophy assay
How it was run: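 Well mixes of 2 nM ligand C ± 12.5 nM E. coli LpxC; inhibitor two-fold dilutions 10 µM to […]; 30 min ambient, anisotropy 540/590 nm; % inhibition vs no-enzyme min; Hill fit for IC50; artifact correction at high concentrations.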

Escherichia coli [3] = assay: Antibacterial activity against Escherichia coli ATCC 25922 assessed as bacterial growth inhibition by CLSI based broth microdilution method; assay type: functional
How it was run: (§1)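 CLSI broth microdilution determination of MIC.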

Pseudomonas aeruginosa = assay: Antibacterial activity against Pseudomonas aeruginosa PAO1 assessed as bacterial growth inhibition by CLSI based broth microdilution method; assay type: functional; how it was run: as §1
Klebsiella pneumoniae = assay: Antibacterial activity against Klebsiella pneumoniae ATCC 700603 assessed as bacterial growth inhibition by CLSI based broth microdilution method; assay type: functional; how it was run: as §1
[4] = Solubility of the compound in 2.5% dextrose in sodium acetate buffer at pH 5; assay type: physicochemical
[5] = Cmax in mouse at 200 mg/kg, sc; assay type: ADME, organism-based; design: route subcutaneous, dose 200 mg/kg; conditions: in vivo
[6] = AUC in mouse at 200 mg/kg, sc; assay type: ADME, organism-based; design: dose 200 mg/kg; conditions: in vivo
[7] = Observed clearance in mouse at 200 mg/kg, sc; assay type: ADME, organism-based; conditions: in vivo
[8] = Volume of distribution in mouse at 200 mg/kg, sc; assay type: ADME, organism-based; conditions: in vivo
[9] = Ratio of fAUC in mouse at 200 mg/kg, sc to MIC for antibacterial activity against Escherichia coli ARC6599 infected in cyclophosphamide-induced CD-1 mouse model of neutropenic thigh infection; assay type: ADME, organism-based; conditions: in vivo
[10] = Protein binding in mouse plasma assessed as unbound fraction after 7 hrs by LC-MS/MS-based rapid equilibrium dialysis method; assay type: ADME, cell-free
How it was run: (§2)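 Rapid equilibrium dialysis: plasma spiked to 5 µM final, dialysed against PBS at 37 °C for 7 h with 400 rpm shaking; both chambers protein-precipitated with acetonitrile/0.1% formic acid containing carbutamide internal standard, quantified by LC-MS/MS. fu = buffer/sample peak area ratio; recovery accepted between 70 and 130%.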

[11] = Protein binding in rat plasma assessed as unbound fraction after 7 hrs by LC-MS/MS-based rapid equilibrium dialysis method; assay type: ADME, cell-free; how it was run: as §2
Escherichia coli [12] = assay: Antibacterial activity against Escherichia coli ARC6599 infected in cyclophosphamide-induced CD-1 mouse model of neutropenic thigh infection assessed as log10 reduction in CFU at 200 mg/kg, sc qd administered 2 hrs post-infection and measured after 24 hrs; assay type: functional
How it was run: (§3)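 Female CD-1 mice made neutropenic with cyclophosphamide IP, 150 mg/kg day -4 and 100 mg/kg day -1. Saline suspension from overnight plate, OD625 0.13, diluted; 100 µL i.m. into both rear thighs (actual 7.6×10^5 CFU/thigh). Dosing began 2 h post-infection, s.c. at 20 mL/kg in 5% DMSO plus 2.5% dextrose/20 mM acetate ([…]); 3 mice/group. Thighs harvested 26 h post-infection, homogenized in 2 mL saline, plated; mean and SD of log CFU.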

Escherichia coli [13] = assay: Antibacterial activity against Escherichia coli ARC6599 infected in cyclophosphamide-induced CD-1 mouse model of neutropenic thigh infection assessed as log10 reduction in CFU at 200 mg/kg, sc bid administered 2 hrs post-infection and measured after 24 hrs; assay type: functional; how it was run: as §3
Acetylcholinesterase = Acetylcholinesterase (Homo sapiens, UniProt P22303); assay: Inhibition of human AchE expressed in HEK293 cells using acetylthiocholine as substrate by Ellman's method
Chain of Acetylcholinesterase (P22303 whole entry): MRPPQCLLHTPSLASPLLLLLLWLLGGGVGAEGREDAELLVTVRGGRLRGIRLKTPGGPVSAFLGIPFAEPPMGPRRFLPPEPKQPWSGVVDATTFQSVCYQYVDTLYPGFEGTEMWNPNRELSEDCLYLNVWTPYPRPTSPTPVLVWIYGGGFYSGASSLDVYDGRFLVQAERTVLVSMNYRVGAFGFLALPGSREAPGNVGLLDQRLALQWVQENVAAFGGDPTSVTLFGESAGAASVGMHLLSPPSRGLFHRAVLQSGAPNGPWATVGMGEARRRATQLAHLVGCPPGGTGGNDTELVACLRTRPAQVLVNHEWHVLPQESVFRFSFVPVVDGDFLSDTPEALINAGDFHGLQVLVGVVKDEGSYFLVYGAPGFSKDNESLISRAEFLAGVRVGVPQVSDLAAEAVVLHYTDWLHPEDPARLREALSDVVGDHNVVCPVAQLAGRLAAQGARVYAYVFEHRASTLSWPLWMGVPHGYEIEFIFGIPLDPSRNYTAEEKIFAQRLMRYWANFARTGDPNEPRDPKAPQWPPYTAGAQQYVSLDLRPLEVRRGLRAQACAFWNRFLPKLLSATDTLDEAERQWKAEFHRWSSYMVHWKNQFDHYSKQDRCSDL
How it was run: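 Purified recombinant enzyme in 0.1 M sodium phosphate pH 7.4 with 0.01% Triton X-100. Two-fold inhibitor dilutions from 300 µM to 0.29 µM plus zero, each held at 3% DMSO. Acetylthiocholine and Ellman's reagent added as a solution of 1.2 mM each; reaction started with 0.006 U/mL enzyme solution. A412 read every minute for 1 h, with a no-enzyme blank subtracted. Initial slopes give % inhibition; IC50 from a Hill-equation fit.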

Escherichia coli [14] = assay: Antibacterial activity against Escherichia coli ARC6599 infected in sc dosed cyclophosphamide-induced CD-1 mouse model of neutropenic thigh infection assessed as reduction in CFU administered 2 hrs post-infection and measured after 24 hrs; assay type: functional, organism-based; how it was run: as §3
[15] = Clearance in Sprague-Dawley rat at 90 mg/kg, iv administered as single bolus dose by HPLC analysis; assay type: ADME, organism-based; conditions: in vivo
How it was run: (§4)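 Fasted male Sprague-Dawley rats given one IV tail-vein slow-push bolus of compound formulated at 90 mg/mL in 2.5% dextrose/20 mM acetate pH 5, 1 mL/kg; saphenous blood at selected times into K2EDTA for plasma.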

[16] = Volume of distribution at steady state in Sprague-Dawley rat at 90 mg/kg, iv administered as single bolus dose by HPLC analysis; assay type: ADME, organism-based; conditions: in vivo, read-out: Vdss; how it was run: as §4
[17] = Chemical stability of the compound; assay type: physicochemical

Row | Compound | IC50 [1] | IC50 [2] | MIC (Escherichia coli [3]) | further results
1 | CCC(Cn1nnc2cc(C#Cc3ccc(CN4CCOCC4)cc3)ccc21)N(O)C=O (stereo not drawn) | 2.4 nM | < 10 nM | 1 µg/mL (≈ 2.31 µM) | 
2 | CCC(Cc1n[nH]c2cc(C#Cc3ccc(CN4CCOCC4)cc3)ccc12)N(O)C=O (stereo not drawn) | 10 nM | 19 nM | 4 µg/mL (≈ 9.25 µM) | MIC (Pseudomonas aeruginosa): > 64 µg/mL; MIC (Klebsiella pneumoniae): > 64 µg/mL
3 | CSC(Cn1nnc2cc(C#Cc3ccc(CN4CCOCC4)cc3)ccc21)N(O)C=O (stereo not drawn) | 1.3 nM | < 10 nM | 0.25 µg/mL (≈ 0.554 µM) | 
4 | CCSC(Cn1nnc2cc(C#Cc3ccc(CN4CCOCC4)cc3)ccc21)N(O)C=O (stereo not drawn) | 5.4 nM | < 10 nM | 0.5 µg/mL (≈ 1.07 µM) | 
5 | CS[C@H](Cn1nnc2cc(C#Cc3ccc(CN4CCOCC4)cc3)ccc21)N(O)C=O | 21 nM | 41 nM | 4 µg/mL (≈ 8.86 µM) | 
6 | O=CN(O)C(CO)Cn1nnc2cc(C#Cc3ccc(CN4CCOCC4)cc3)ccc21 (stereo not drawn) | 61 nM | 42 nM | 2 µg/mL (≈ 4.59 µM) | 
7 | CS[C@@H](Cn1nnc2cc(C#Cc3ccc(CN4CC5(C4)C[S+]([O-])C5)cc3)ccc21)N(O)C=O.O=C(O)C(F)(F)F |  |  |  | solubility [4]: > 200 mg/mL
8 | CS[C@@H](Cn1nnc2cc(C#Cc3ccc(CN4CCOCC4)cc3)ccc21)N(O)C=O | < 1 nM | < 10 nM | 0.13 µg/mL (≈ 0.288 µM) | MIC (Pseudomonas aeruginosa): 4 µg/mL (≈ 8.86 µM); MIC (Klebsiella pneumoniae): 4 µg/mL (≈ 8.86 µM); Cmax [5]: 21500 ng/mL; AUC [6]: 34800 ng·h/mL; CL [7]: 80 mL/min/kg; Vd [8]: 10.1 L/kg; fAUC/MIC [9]: 104; fraction unbound at 7 h [10]: 0.09; fraction unbound at 7 h [11]: 0.03; Activity (Escherichia coli [12]): 2 log10CFU; Activity (Escherichia coli [13]): >3.2 log10CFU; IC50 (Acetylcholinesterase): 3500 nM; Activity (Escherichia coli [14]): Dose-dependent effect; clearance [15]: 33.3 mL/min/kg; Vd [16]: 0.58 L/kg
9 | C[C@@H](O)[C@H](NC(=O)c1ccc(C#Cc2ccc(CN3CCOCC3)cc2)cc1)C(=O)NO |  | < 10 nM | 0.13 µg/mL (≈ 0.297 µM) | MIC (Pseudomonas aeruginosa): 1 µg/mL (≈ 2.29 µM); MIC (Klebsiella pneumoniae): 2 µg/mL (≈ 4.57 µM)
10 | CC[C@@H]([C@@H](CC(C)O)c1n[nH]c2cc(C#Cc3ccc(CN4CCOCC4)cc3)ccc12)N(O)C=O (mixture of isomers) | 2.5 nM | < 10 nM | 1 µg/mL | MIC (Pseudomonas aeruginosa): 16 µg/mL; MIC (Klebsiella pneumoniae): 32 µg/mL
11 | COC(Cn1nnc2cc(C#Cc3ccc(CN4CCOCC4)cc3)ccc21)N(O)C=O (stereo not drawn) | 7.3 nM | < 10 nM | 0.25 µg/mL (≈ 0.574 µM) | Stabilty [17]: Unstable
12 | O=C(CNC(=O)c1ccc(C#Cc2ccc(CN3CCOCC3)cc2)cc1)NO | 63 nM | 21 nM | 16 µg/mL (≈ 40.7 µM) | MIC (Pseudomonas aeruginosa): 64 µg/mL (≈ 163 µM); MIC (Klebsiella pneumoniae): > 64 µg/mL
13 | CCOC(Cn1nnc2cc(C#Cc3ccc(CN4CCOCC4)cc3)ccc21)N(O)C=O (stereo not drawn) | 41 nM | 22 nM | 2 µg/mL (≈ 4.45 µM) | Stabilty [17]: Unstable

The next lines start with results.

Row | IC50 [1] | IC50 [2] | MIC (Escherichia coli [3]) | Compound | further results
14 | 45 nM | 10 nM | 2 µg/mL (≈ 4.96 µM) | O=CN(O)CCn1ccc2cc(C#Cc3ccc(CN4CCOCC4)cc3)ccc21 | 
15 | 63 nM | 21 nM | 32 µg/mL (≈ 84.6 µM) | O=CN(O)CCCc1ccc(C#Cc2ccc(CN3CCOCC3)cc2)cc1 | 
16 | 170 nM | 25 nM | 4 µg/mL (≈ 9.54 µM) | O=CN(O)CCN1C(=O)Cc2cc(C#Cc3ccc(CN4CCOCC4)cc3)ccc21 | 
17 | 280 nM | 54 nM | 16 µg/mL (≈ 39.5 µM) | O=CN(O)CCc1nnc2cc(C#Cc3ccc(CN4CCOCC4)cc3)ccn12 | 
18 | 14 nM |  | 2 µg/mL (≈ 4.77 µM) | CC(Cn1nnc2cc(C#Cc3ccc(CN4CCOCC4)cc3)ccc21)N(O)C=O (stereo not drawn) | 
19 | 1000 nM | 740 nM | 64 µg/mL (≈ 158 µM) | O=CN(O)CCn1ccc2cc(C#Cc3ccc(CN4CCOCC4)cc3)ncc21 | 
20 | 1100 nM | 82 nM | 16 µg/mL (≈ 39.6 µM) | O=CN(O)CCn1cnc2cc(C#Cc3ccc(CN4CCOCC4)cc3)ccc21 | 
21 | 1000 nM | 170 nM | 32 µg/mL (≈ 79.1 µM) | O=CN(O)CCn1ccc2nc(C#Cc3ccc(CN4CCOCC4)cc3)ccc21 | 
22 | 37 nM | 15 nM | 4 µg/mL (≈ 9.87 µM) | O=CN(O)CCc1nnn2cc(C#Cc3ccc(CN4CCOCC4)cc3)ccc12 | 
23 | 64 nM | 28 nM | 4 µg/mL (≈ 9.89 µM) | O=CN(O)CCn1ncc2cc(C#Cc3ccc(CN4CCOCC4)cc3)ccc21 | 
24 | 44 nM | 20 nM | 4 µg/mL (≈ 9.87 µM) | O=CN(O)CCn1nnc2cc(C#Cc3ccc(CN4CCOCC4)cc3)ccc21 | 
